Converted amounts (≈) assume the structure as drawn. The source made the active and inactive calls. The calls are words filed in the database; no cut-off is given here.
System: Staphylococcus aureus
Assay: Antibacterial activity against methicillin-resistant Staphylococcus aureus EMRSA-15 after 20 hrs by broth microdilution method
Type: functional
Settings: EMRSA-15, 20 h
Method in brief: (§1)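 Broth microdilution per CLSI guidelines in Mueller Hinton Broth. Growth read as optical density at 600 nm after 20 h. MIC taken as the lowest concentration giving OD600 below 0.10. Run in triplicate.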

SMILES | MIC [µg/mL]
O=[N+]([O-])c1ccc(C2=NOC(c3ccc(N4CCN(Cc5cccnc5)CC4)cc3)C2)o1 (configuration not stated) | 16 (≈ 36.9 µM)
CC(C)(C)OC(=O)N1CCN(c2ccc(C3CC(c4ccc([N+](=O)[O-])o4)=NO3)cc2)CC1 (configuration not stated) | > 128
O=C1CN(/N=C/c2ccc([N+](=O)[O-])o2)C(=O)N1 [NITROFURANTOIN] | 16 (≈ 67.2 µM)

System: Staphylococcus aureus
Assay: Ratio of MBC to MIC against methicillin-sensitive Staphylococcus aureus ATCC 9144
Type: functional
Settings: not given
Method in brief: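 MBC/MIC ratio from the broth microdilution MIC (Mueller Hinton Broth, OD600 <0.10 after 20 h, triplicate) and the MBC (MIC-plate wells at and above the MIC spotted on tryptic soy agar, 37 °C 24 h, no colonies). A ratio of 1 or 2 was taken as bactericidal; 4 or 16 as bacteriostatic.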

SMILES | Ratio
O=[N+]([O-])c1ccc(C2=NOC(c3ccc(N4CCN(Cc5cccnc5)CC4)cc3)C2)o1 (configuration not stated) | 8

System: Staphylococcus aureus
Assay: Antibacterial activity against Staphylococcus aureus NCTC 6571 after 20 hrs by broth microdilution method
Type: functional
Settings: NCTC 6571, 20 h
Method in brief: (§2)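 Broth microdilution per CLSI guidelines in Mueller Hinton Broth. Growth was read as optical density at 600 nm after 20 hours. The MIC was taken as the lowest drug concentration at which OD600 stayed below 0.10. Run in triplicate.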

SMILES | MIC [µg/mL]
O=[N+]([O-])c1ccc(C2=NOC(c3ccc(N4CCN(Cc5cccnc5)CC4)cc3)C2)o1 (configuration not stated) | 16 (≈ 36.9 µM)
O=C1CN(/N=C/c2ccc([N+](=O)[O-])o2)C(=O)N1 [NITROFURANTOIN] | 16 (≈ 67.2 µM)

System: Klebsiella pneumoniae
Assay: Antibacterial activity against Klebsiella pneumoniae NCTC 13368 after 20 hrs by broth micro dilution method
Type: functional
Settings: NCTC 13368, 20 h
Method in brief: as §2

SMILES | MIC [µg/mL]
O=[N+]([O-])c1ccc(C2=NOC(c3ccc(N4CCN(Cc5cccnc5)CC4)cc3)C2)o1 (configuration not stated) | > 128
CC(C)(C)OC(=O)N1CCN(c2ccc(C3CC(c4ccc([N+](=O)[O-])o4)=NO3)cc2)CC1 (configuration not stated) | > 128

System: Pseudomonas aeruginosa
Assay: Antibacterial activity against Pseudomonas aeruginosa NCTC 13437 after 20 hrs by broth micro dilution method
Type: functional
Settings: NCTC 13437, 20 h
Method in brief: as §2

SMILES | MIC [µg/mL]
O=[N+]([O-])c1ccc(C2=NOC(c3ccc(N4CCN(Cc5cccnc5)CC4)cc3)C2)o1 (configuration not stated) | > 128
CC(C)(C)OC(=O)N1CCN(c2ccc(C3CC(c4ccc([N+](=O)[O-])o4)=NO3)cc2)CC1 (configuration not stated) | > 128

System: Staphylococcus aureus
Assay: Antibacterial activity against Staphylococcus aureus NCTC 8325 after 20 hrs by broth microdilution method
Type: functional
Settings: NCTC 8325, 20 h
Method in brief: as §2

SMILES | MIC [µg/mL]
O=[N+]([O-])c1ccc(C2=NOC(c3ccc(N4CCN(Cc5cccnc5)CC4)cc3)C2)o1 (configuration not stated) | 16 (≈ 36.9 µM)
O=C1CN(/N=C/c2ccc([N+](=O)[O-])o2)C(=O)N1 [NITROFURANTOIN] | 16 (≈ 67.2 µM)

System: Klebsiella pneumoniae
Assay: Antibacterial activity against Klebsiella pneumoniae M6 after 20 hrs by broth micro dilution method
Type: functional
Settings: M6, 20 h
Method in brief: as §2

SMILES | MIC [µg/mL]
O=[N+]([O-])c1ccc(C2=NOC(c3ccc(N4CCN(Cc5cccnc5)CC4)cc3)C2)o1 (configuration not stated) | > 128
CC(C)(C)OC(=O)N1CCN(c2ccc(C3CC(c4ccc([N+](=O)[O-])o4)=NO3)cc2)CC1 (configuration not stated) | > 128

System: HeLa
Assay: Cytotoxicity against human HeLa cells assessed as reduction in cell viability after 96 hrs by MTT assay
Type: cell-based
Settings: not given
Method in brief: (§3)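 HeLa cells were kept in DMEM with 10% FBS, 2 mM L-glutamine, non-essential amino acids and penicillin-streptomycin at 37 °C, 5% CO2. 10,000 cells per well were plated and left 24 h. Compound was then added in triplicate for 96 h continuous exposure. MTT read-out was absorbance at 570 nm. IC50 came from dose-response analysis.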

SMILES | IC50 [µM]
O=[N+]([O-])c1ccc(C2=NOC(c3ccc(N4CCN(Cc5cccnc5)CC4)cc3)C2)o1 (configuration not stated) | > 50
CC(C)(C)OC(=O)N1CCN(c2ccc(C3CC(c4ccc([N+](=O)[O-])o4)=NO3)cc2)CC1 (configuration not stated) | > 50

System: Acinetobacter baumannii
Assay: Antibacterial activity against Acinetobacter baumannii ATCC 17978 after 20 hrs by broth micro dilution method
Type: functional
Settings: ATCC 17978, 20 h
Method in brief: as §2

SMILES | MIC [µg/mL]
O=[N+]([O-])c1ccc(C2=NOC(c3ccc(N4CCN(Cc5cccnc5)CC4)cc3)C2)o1 (configuration not stated) | > 128
CC(C)(C)OC(=O)N1CCN(c2ccc(C3CC(c4ccc([N+](=O)[O-])o4)=NO3)cc2)CC1 (configuration not stated) | > 128

System: Staphylococcus aureus
Assay: Antibacterial activity against methicillin-resistant Staphylococcus aureus EMRSA-16 after 20 hrs by broth microdilution method
Type: functional
Settings: EMRSA-16, 20 h
Method in brief: as §1

SMILES | MIC [µg/mL]
O=[N+]([O-])c1ccc(C2=NOC(c3ccc(N4CCN(Cc5cccnc5)CC4)cc3)C2)o1 (configuration not stated) | 32 (≈ 73.8 µM)
CC(C)(C)OC(=O)N1CCN(c2ccc(C3CC(c4ccc([N+](=O)[O-])o4)=NO3)cc2)CC1 (configuration not stated) | > 128
O=C1CN(/N=C/c2ccc([N+](=O)[O-])o2)C(=O)N1 [NITROFURANTOIN] | 16 (≈ 67.2 µM)

System: Staphylococcus aureus
Assay: Bacteriostatic activity against methicillin-resistant Staphylococcus aureus EMRSA-15 at 4 times MIC after 5 to 24 hrs by time kill assay
Type: functional
Settings: not given
Method in brief: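 Mueller Hinton Broth flasks (50 mL) inoculated at ~10^6 cfu/mL. Agent added at 4x MIC and shaken at 200 rpm, 37 °C. Samples taken hourly for 8 h and at 24 h. Viable counts by modified Miles-Misra dilution. Values are the average of at least three replicate experiments, SEM shown.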

SMILES | Activity
O=[N+]([O-])c1ccc(C2=NOC(c3ccc(N4CCN(Cc5cccnc5)CC4)cc3)C2)o1 (configuration not stated) | Active

System: Staphylococcus aureus
Assay: Antibacterial activity against Staphylococcus aureus isolate 13142 after 20 hrs by broth microdilution method
Type: functional
Settings: isolate 13142, 20 h
Method in brief: as §2

SMILES | MIC [µg/mL]
O=[N+]([O-])c1ccc(C2=NOC(c3ccc(N4CCN(Cc5cccnc5)CC4)cc3)C2)o1 (configuration not stated) | 8 to 16 (≈ 18.5 to 36.9 µM)
O=C1CN(/N=C/c2ccc([N+](=O)[O-])o2)C(=O)N1 [NITROFURANTOIN] | 16 (≈ 67.2 µM)

System: Staphylococcus aureus
Assay: Antibacterial activity against methicillin-resistant Staphylococcus aureus NCTC 12493 after 20 hrs by broth microdilution method
Type: functional
Settings: NCTC 12493, 20 h
Method in brief: as §1

SMILES | MIC [µg/mL]
O=[N+]([O-])c1ccc(C2=NOC(c3ccc(N4CCN(Cc5cccnc5)CC4)cc3)C2)o1 (configuration not stated) | 4 to 8 (≈ 9.23 to 18.5 µM)
O=C1CN(/N=C/c2ccc([N+](=O)[O-])o2)C(=O)N1 [NITROFURANTOIN] | 16 (≈ 67.2 µM)

System: Pseudomonas aeruginosa
Assay: Antibacterial activity against Pseudomonas aeruginosa PAO1 after 20 hrs by broth micro dilution method
Type: functional
Settings: PAO1, 20 h
Method in brief: as §2

SMILES | MIC [µg/mL]
O=[N+]([O-])c1ccc(C2=NOC(c3ccc(N4CCN(Cc5cccnc5)CC4)cc3)C2)o1 (configuration not stated) | > 128
CC(C)(C)OC(=O)N1CCN(c2ccc(C3CC(c4ccc([N+](=O)[O-])o4)=NO3)cc2)CC1 (configuration not stated) | > 128

System: Acinetobacter baumannii
Assay: Antibacterial activity against Acinetobacter baumannii ATCC BAA-1710 after 20 hrs by broth micro dilution method
Type: functional
Settings: ATCC BAA-1710, 20 h
Method in brief: as §2

SMILES | MIC [µg/mL]
O=[N+]([O-])c1ccc(C2=NOC(c3ccc(N4CCN(Cc5cccnc5)CC4)cc3)C2)o1 (configuration not stated) | > 128
CC(C)(C)OC(=O)N1CCN(c2ccc(C3CC(c4ccc([N+](=O)[O-])o4)=NO3)cc2)CC1 (configuration not stated) | > 128

System: Staphylococcus aureus
Assay: Bactericidal activity against methicillin-sensitive Staphylococcus aureus ATCC 9144 after 24 hrs
Type: functional
Settings: ATCC 9144, 24 h
Method in brief: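 From the MIC plate, 10ul was taken from every well at and above the MIC and spotted onto tryptic soy agar. Plates were incubated 24 h at 37 °C. The MBC was the concentration at which no colonies grew.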

SMILES | MBC [µg/mL]
O=[N+]([O-])c1ccc(C2=NOC(c3ccc(N4CCN(Cc5cccnc5)CC4)cc3)C2)o1 (configuration not stated) | ≥ 128

System: Staphylococcus epidermidis
Assay: Antibacterial activity against Staphylococcus epidermidis ATCC 35984 after 20 hrs by broth microdilution method
Type: functional
Settings: RP62A
Method in brief: as §2

SMILES | MIC [µg/mL]
O=[N+]([O-])c1ccc(C2=NOC(c3ccc(N4CCN(Cc5cccnc5)CC4)cc3)C2)o1 (configuration not stated) | 4 to 8 (≈ 9.23 to 18.5 µM)
O=C1CN(/N=C/c2ccc([N+](=O)[O-])o2)C(=O)N1 [NITROFURANTOIN] | 16 (≈ 67.2 µM)

System: Staphylococcus aureus
Assay: Antibacterial activity against Staphylococcus aureus BGW541 after 20 hrs by broth microdilution method
Type: functional
Settings: BGW541, 20 h
Method in brief: as §2

SMILES | MIC [µg/mL]
O=[N+]([O-])c1ccc(C2=NOC(c3ccc(N4CCN(Cc5cccnc5)CC4)cc3)C2)o1 (configuration not stated) | 8 (≈ 18.5 µM)
O=C1CN(/N=C/c2ccc([N+](=O)[O-])o2)C(=O)N1 [NITROFURANTOIN] | 16 (≈ 67.2 µM)

System: WI-38
Assay: Cytotoxicity against human WI38 cells assessed as reduction in cell viability after 96 hrs by MTT assay
Type: cell-based
Settings: WI-38, 96 h
Method in brief: as §3, with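 “WI-38 lung fibroblasts” for “HeLa cells”, “15%” for “10%”, “fitting.” for “analysis.”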

SMILES | IC50 [µM]
O=[N+]([O-])c1ccc(C2=NOC(c3ccc(N4CCN(Cc5cccnc5)CC4)cc3)C2)o1 (configuration not stated) | > 50
CC(C)(C)OC(=O)N1CCN(c2ccc(C3CC(c4ccc([N+](=O)[O-])o4)=NO3)cc2)CC1 (configuration not stated) | > 50

System: Staphylococcus aureus
Assay: Antibacterial activity against Staphylococcus aureus A1988 after 20 hrs by broth microdilution method
Type: functional
Settings: A1988, 20 h
Method in brief: as §2

SMILES | MIC [µg/mL]
O=[N+]([O-])c1ccc(C2=NOC(c3ccc(N4CCN(Cc5cccnc5)CC4)cc3)C2)o1 (configuration not stated) | 8 (≈ 18.5 µM)
O=C1CN(/N=C/c2ccc([N+](=O)[O-])o2)C(=O)N1 [NITROFURANTOIN] | 16 (≈ 67.2 µM)

System: Staphylococcus aureus
Assay: Antibacterial activity against methicillin-sensitive Staphylococcus aureus ATCC 9144 after 20 hrs by broth micro dilution method
Type: functional
Settings: ATCC 9144, 20 h
Method in brief: as §2

SMILES | MIC [µg/mL]
O=[N+]([O-])c1ccc(C2=NOC(c3ccc(N4CCN(Cc5cccnc5)CC4)cc3)C2)o1 (configuration not stated) | 16 (≈ 36.9 µM)
CC(C)(C)OC(=O)N1CCN(c2ccc(C3CC(c4ccc([N+](=O)[O-])o4)=NO3)cc2)CC1 (configuration not stated) | 32 (≈ 72.3 µM)
O=C1CN(/N=C/c2ccc([N+](=O)[O-])o2)C(=O)N1 [NITROFURANTOIN] | 16 (≈ 67.2 µM)

Source: ChEMBL document CHEMBL4052664, “Novel pyridyl nitrofuranyl isoxazolines show antibacterial activity against multiple drug resistant Staphylococcus species” (Bioorg Med Chem, 2017)
